# The source made the active and inactive calls. No cut-off for these calls is given here.
# Assays:
# Mus musculus [1] = experiment: […] activity in ip dosed Swiss albino mouse assessed as inhibition of DOI-induced head twitches administered 20 mins before DOI challenge measured for 20 mins; assay type: functional; conditions: for ED50: read-out: ID50 (the source's name)
# Mus musculus [2] = experiment: Antidepressant activity in mouse assessed as spontaneous locomotor activity 5 to 20 mg/kg; assay type: functional, organism-based
# Outline: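 Swiss albino mice given the forced swim doses ip 30 min before; placed individually in cages and channel crossings counted from 2 to 6 min with a multichannel activity monitor, matching the swim test observation period.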
# [3] = biological target: T1, 5-hydroxytryptamine receptor 7 (Homo sapiens, UniProt P34969); experiment: Displacement of [3H]5-CT form human cloned 5HT7 receptor expressed in human HEK293 cells by liquid scintillation counter; assay type: cell-based
# Outline: (§1)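 Competition binding. 5-HT1A: rat hippocampus, [3H]-8-OH-DPAT. 5-HT2A: rat cortex, [3H]-ketanserin. D2: rat striatum, [3H]-spiperone. 5-HT6: human receptor stably in HEK293, [3H]-LSD. 5-HT7: human receptor stably in HEK293, [3H]-5-CT. Vacuum filtration on GF/B filters, ice-cold washes, scintillation counting.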
# [4] = biological target: T2, 5-hydroxytryptamine receptor 1A (Rattus norvegicus, UniProt P19327); experiment: Displacement of [3H]8-OH-DPAT from rat hippocampus 5-HT1A receptor by liquid scintillation counter; assay type: tissue-based; outline: as §1
# T2 sequence (P19327 whole entry): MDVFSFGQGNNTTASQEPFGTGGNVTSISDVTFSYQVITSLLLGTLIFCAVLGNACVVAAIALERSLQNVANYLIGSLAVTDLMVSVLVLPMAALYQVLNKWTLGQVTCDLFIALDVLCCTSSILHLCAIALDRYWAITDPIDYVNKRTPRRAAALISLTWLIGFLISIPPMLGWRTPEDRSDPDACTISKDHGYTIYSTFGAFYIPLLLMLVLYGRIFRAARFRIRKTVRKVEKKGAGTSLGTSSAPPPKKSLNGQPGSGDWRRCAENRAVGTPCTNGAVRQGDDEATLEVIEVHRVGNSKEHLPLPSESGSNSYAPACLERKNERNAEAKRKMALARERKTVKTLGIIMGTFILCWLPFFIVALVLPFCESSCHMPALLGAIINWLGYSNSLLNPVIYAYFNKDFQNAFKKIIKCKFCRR
# Mus musculus [5] = experiment: Antidepressant activity in Swiss albino mouse assessed as reduction in immobility time at 5 to 20 mg/kg measured for 4 mins by forced swim test; assay type: functional; parameters: scale not given: the % may be the effect or the level left; conditions: dose mg/kg 5-20
# Outline: (§2)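 Porsolt forced swim in male Swiss albino mice. Drugs ip (10 ml/kg; 1% Tween 80 suspension, imipramine in water) 30 min before. Cylinder 25 cm high, 10 cm diameter, 6 cm water at 23–25 °C, 6 min session; immobility scored over final 4 min. 5–10 mice/dose; one-way ANOVA with Bonferroni.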
# [6] = biological target: 5-hydroxytryptamine receptor 6 (Homo sapiens, UniProt P50406); experiment: Displacement of [3H]-LSD from human full length cloned 5HT6 receptor expressed in human HEK293 cells by liquid scintillation counter; assay type: cell-based; outline: as §1
# [7] = biological target: 5-hydroxytryptamine receptor 2A (Rattus norvegicus, UniProt P14842); experiment: Displacement of [3H]Ketanserin from rat cortex 5-HT2A receptor by liquid scintillation counter; outline: as §1
# Mus musculus [8] = experiment: Antipsychotic activity in CD1 mouse assessed as reduction in spontaneous locomotor activity measuring number of crossings at 10 to 30 mg/kg every 5 mins for 1 hr; assay type: functional, organism-based
# Outline: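 Male CD-1 mice; compound or reference ip 30 min before test plus vehicle. After 30 min habituation in individual cages, crossings counted over 1 h, recorded every 5 min; mean ± SEM; one-way ANOVA, Bonferroni.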
# Rattus norvegicus [9] = experiment: Anxiolytic activity in Wistar rat assessed as increase in open arm entries at 2.5 mg/kg after 5 mins by plus-maze test (reference value: 23.1 +/- […]); assay type: functional
# Mus musculus [10] = experiment: […] activity in Swiss albino mouse assessed as inhibition of apomorphine-induced climbing behavior administered 10 mins before apomorphine challenge measured for 2 mins; assay type: functional
# Outline: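 Male Swiss albino mice; compounds ip in 1% Tween 80 suspension, 10 min before apomorphine 3 mg/kg. Climbing time (2–4 paws on bar wall) recorded for 2 min starting 20 min after apomorphine.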
# [11] = biological target: T3, D(4) dopamine receptor (Homo sapiens) (UniProt P21917); experiment: Displacement of [3H]-methylspiperone from human cloned dopamine D4 receptor expressed in HEK293 cells at 10 '-6 M by liquid scintillation counter; assay type: cell-based
# T3 sequence (whole entry): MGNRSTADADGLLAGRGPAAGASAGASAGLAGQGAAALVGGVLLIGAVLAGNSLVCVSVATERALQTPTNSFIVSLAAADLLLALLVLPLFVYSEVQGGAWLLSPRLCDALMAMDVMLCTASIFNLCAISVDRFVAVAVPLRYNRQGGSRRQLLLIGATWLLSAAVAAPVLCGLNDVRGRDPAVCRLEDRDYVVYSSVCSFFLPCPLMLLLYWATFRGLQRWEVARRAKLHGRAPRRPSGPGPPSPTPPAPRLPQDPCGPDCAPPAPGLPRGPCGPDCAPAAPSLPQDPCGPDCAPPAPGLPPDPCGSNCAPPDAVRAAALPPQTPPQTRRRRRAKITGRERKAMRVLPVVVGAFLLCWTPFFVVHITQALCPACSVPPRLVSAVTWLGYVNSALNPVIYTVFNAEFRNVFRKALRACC
# Rattus norvegicus [12] = experiment: Anxiolytic activity in Wistar rat assessed as increase in open arm entries at 5 mg/kg after 5 mins by plus-maze test (reference value: 23.1 +/- […]); assay type: functional
# D(2) dopamine receptor = D(2) dopamine receptor (Rattus norvegicus, UniProt P61169); experiment: Displacement of [3H]-spiperone from rat striatum dopamine D2 receptor by liquid scintillation counter; outline: as §1
# Rattus norvegicus [13] = experiment: Anxiolytic activity in Wistar rat assessed as increase in time spent in open arms at 5 mg/kg after 5 mins by plus-maze test (reference value: 7.9 +/- 1.4 %); assay type: functional
# [14] = biological target: T3, D(4) dopamine receptor (Homo sapiens); experiment: Displacement of [3H]-methylspiperone from human cloned dopamine D4 receptor expressed in HEK293 cells at 10 '-7 M by liquid scintillation counter; assay type: cell-based
# [15] = biological target: D(3) dopamine receptor (Homo sapiens) (UniProt P35462); experiment: Displacement of [3H]-methylspiperone from human cloned dopamine D3 receptor expressed in HEK293 cells at 10 '-6 M by liquid scintillation counter; assay type: cell-based
# Rattus norvegicus [16] = experiment: Anxiolytic activity in Wistar rat assessed as increase in Y ambulations at 2.5 mg/kg for 5 mins by general locomotor activity test; assay type: functional, organism-based; parameters: dose 2.5 mg/kg
# Mus musculus [17] = experiment: Antidepressant activity in Swiss albino mouse assessed as reduction in immobility time at 10 mg/kg measured for 4 mins by forced swim test; assay type: functional; outline: as §2
# Rattus norvegicus [18] = experiment: Anxiolytic activity in Wistar rat assessed as increase in total distance at 2.5 mg/kg for 5 mins by general locomotor activity test; assay type: functional, organism-based; parameters: dose 2.5 mg/kg
# Mus musculus [19] = experiment: Antipsychotic activity in CD1 mouse assessed as inhibition of MK-801-induced hyperactivity measuring number of crossings at 5 to 30 mg/kg measured every 5 mins for 1 hr; assay type: functional, organism-based
# Outline: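 Male CD-1 mice; test compound ip 30 min before, MK-801 0.2 mg/kg (in water) ip 15 min before testing. After 30 min habituation, crossings counted for 60 min, recorded every 5 min. 5–10 mice/group; mean ± SEM; one-way ANOVA, Bonferroni versus vehicle + MK-801.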
# [20] = Selectivity ratio of compound Ki for rat hippocampus 5-HT1A receptor to human 5HT7 receptor; assay type: tissue-based
# Outline: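 Ratio of Ki values from competition binding: rat hippocampus 5-HT1A with [3H]-8-OH-DPAT versus human 5-HT7 in HEK293 with [3H]-5-CT; Ki by Cheng–Prusoff from 7–9 concentrations in triplicate.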
# Mus musculus [21] = experiment: Antidepressant activity in Swiss albino mouse assessed as reduction in immobility time at 20 mg/kg measured for 4 mins by forced swim test; assay type: functional; outline: as §2
# [22] = biological target: D(3) dopamine receptor (Homo sapiens) (UniProt P35462); experiment: Displacement of [3H]-methylspiperone from human cloned dopamine D3 receptor expressed in HEK293 cells at 10 '-7 M by liquid scintillation counter; assay type: cell-based
# Rattus norvegicus [23] = experiment: Anxiolytic activity in Wistar rat assessed as increase in time spent in open arms at 2.5 mg/kg after 5 mins by plus-maze test (reference value: 7.9 +/- 1.4 %); assay type: functional
# [24] = biological target: T1, 5-hydroxytryptamine receptor 7; experiment: Antagonist activity at human cloned 5HT7 receptor expressed in human CHO cells assessed as adenylate cyclase activity by cAMP accumulation assay; assay type: functional, cell-based
# Outline: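 CHO cells stably expressing human 5-HT7 receptor; intracellular cAMP (adenylate cyclase) measured, expressed as % of maximal effect of 300 nM serotonin. Compounds tested at 5 concentrations spanning 10^-4–10^-9 in antagonist mode. KB from IC50 by modified Cheng–Prusoff, KB = IC50/(1+A/EC50A), A = reference agonist concentration.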
# Rattus norvegicus [25] = experiment: Anxiolytic activity in Wistar rat assessed as increase in open arm entries at 10 mg/kg after 5 mins by plus-maze test (reference value: 23.1 +/- […]); assay type: functional
# Rattus norvegicus [26] = experiment: Anxiolytic activity in Wistar rat assessed as increase in time spent in open arms at 10 mg/kg after 5 mins by plus-maze test (reference value: 7.9 +/- 1.4 %); assay type: functional
# T1 sequence (P34969 whole entry): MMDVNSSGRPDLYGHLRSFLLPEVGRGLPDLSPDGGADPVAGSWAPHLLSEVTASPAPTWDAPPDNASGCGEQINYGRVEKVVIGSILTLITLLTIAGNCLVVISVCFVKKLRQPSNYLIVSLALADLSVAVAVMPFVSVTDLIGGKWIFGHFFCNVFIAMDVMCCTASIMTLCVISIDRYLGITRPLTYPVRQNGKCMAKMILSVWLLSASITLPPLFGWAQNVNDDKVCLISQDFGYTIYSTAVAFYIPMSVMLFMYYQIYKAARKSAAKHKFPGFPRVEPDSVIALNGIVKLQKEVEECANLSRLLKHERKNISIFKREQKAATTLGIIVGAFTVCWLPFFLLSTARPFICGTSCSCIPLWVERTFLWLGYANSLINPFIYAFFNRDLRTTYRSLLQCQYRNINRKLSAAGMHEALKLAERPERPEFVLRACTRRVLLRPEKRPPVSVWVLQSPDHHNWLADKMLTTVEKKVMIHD
# 5-hydroxytryptamine receptor 6, sequence (P50406 whole entry): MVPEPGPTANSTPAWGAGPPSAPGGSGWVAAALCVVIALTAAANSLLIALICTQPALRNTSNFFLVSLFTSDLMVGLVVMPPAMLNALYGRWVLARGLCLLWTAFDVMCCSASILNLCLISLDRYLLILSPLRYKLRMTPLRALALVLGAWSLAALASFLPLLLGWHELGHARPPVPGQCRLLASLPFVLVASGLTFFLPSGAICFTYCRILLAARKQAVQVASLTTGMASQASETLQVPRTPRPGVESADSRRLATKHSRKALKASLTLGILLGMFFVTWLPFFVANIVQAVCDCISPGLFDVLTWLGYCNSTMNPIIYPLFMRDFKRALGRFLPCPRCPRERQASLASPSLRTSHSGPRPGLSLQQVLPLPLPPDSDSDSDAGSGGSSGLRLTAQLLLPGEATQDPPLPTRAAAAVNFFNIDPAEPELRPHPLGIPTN
# D(3) dopamine receptor (Homo sapiens), sequence (P35462 whole entry): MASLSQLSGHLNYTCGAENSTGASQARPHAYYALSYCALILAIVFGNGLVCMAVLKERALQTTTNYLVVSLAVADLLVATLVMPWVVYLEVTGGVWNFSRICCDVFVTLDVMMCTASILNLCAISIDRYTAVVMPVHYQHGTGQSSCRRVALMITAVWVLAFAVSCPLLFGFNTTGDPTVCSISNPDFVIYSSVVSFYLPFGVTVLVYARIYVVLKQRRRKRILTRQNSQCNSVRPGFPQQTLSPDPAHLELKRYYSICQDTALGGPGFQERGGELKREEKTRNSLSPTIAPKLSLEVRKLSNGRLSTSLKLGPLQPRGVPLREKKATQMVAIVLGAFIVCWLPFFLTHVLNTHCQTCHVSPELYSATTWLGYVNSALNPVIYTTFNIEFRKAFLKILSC
# 5-hydroxytryptamine receptor 2A, sequence (P14842 whole entry): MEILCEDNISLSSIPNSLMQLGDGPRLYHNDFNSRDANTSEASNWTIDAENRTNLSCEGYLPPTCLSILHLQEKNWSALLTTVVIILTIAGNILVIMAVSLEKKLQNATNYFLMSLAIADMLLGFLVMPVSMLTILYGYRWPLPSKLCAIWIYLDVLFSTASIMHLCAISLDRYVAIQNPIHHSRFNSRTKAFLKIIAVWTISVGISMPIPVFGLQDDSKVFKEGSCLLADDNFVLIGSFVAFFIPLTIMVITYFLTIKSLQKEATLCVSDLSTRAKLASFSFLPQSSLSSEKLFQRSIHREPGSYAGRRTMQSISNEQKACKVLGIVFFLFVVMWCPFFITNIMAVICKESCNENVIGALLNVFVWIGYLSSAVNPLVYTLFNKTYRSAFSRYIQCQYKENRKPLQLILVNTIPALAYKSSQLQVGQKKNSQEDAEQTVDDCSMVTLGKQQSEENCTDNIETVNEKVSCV
# D(2) dopamine receptor, sequence (P61169 whole entry): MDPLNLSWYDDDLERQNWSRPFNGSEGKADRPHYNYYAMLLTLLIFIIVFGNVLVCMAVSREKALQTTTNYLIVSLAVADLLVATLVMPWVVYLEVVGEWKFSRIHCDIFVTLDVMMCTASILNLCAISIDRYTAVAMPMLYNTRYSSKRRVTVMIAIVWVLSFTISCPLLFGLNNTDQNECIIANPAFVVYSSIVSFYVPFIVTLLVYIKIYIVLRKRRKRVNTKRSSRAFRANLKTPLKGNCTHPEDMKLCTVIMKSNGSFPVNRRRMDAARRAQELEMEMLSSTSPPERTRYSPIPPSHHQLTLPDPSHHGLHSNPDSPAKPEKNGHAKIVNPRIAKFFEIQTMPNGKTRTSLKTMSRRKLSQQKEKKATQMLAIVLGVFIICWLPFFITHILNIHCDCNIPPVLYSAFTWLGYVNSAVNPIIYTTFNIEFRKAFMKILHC
compound,measurement,setting,value
Cl.O=S(=O)(NCCCCN1CCN(c2cccc(Cl)c2)CC1)c1cnc2ccc(Cl)cc2c1,inhibition,Mus musculus [1],Dose-dependent effect
same,ED50,Mus musculus [1],4.75 mg/kg
same,Activity,Mus musculus [2],inactive
same,Ki,[3],88 nM
same,Ki,[4],208 nM
same,Activity,Mus musculus [5],44%
same,Ki,[6],155 nM
same,Ki,[7],56 nM
Cl.O=S(=O)(c1cncc2ccccc12)N1CCC(CCN2CCN(c3ccc(Cl)cc3)CC2)CC1,Activity,Mus musculus [8],inactive
same,Activity,Rattus norvegicus [9],36.4%
same,inhibition,Mus musculus [10],Dose-dependent effect
same,ED50,Mus musculus [10]; read-out: ID50 (the source's name),25.5 mg/kg
same,inhibition,Mus musculus [1],Dose-dependent effect
same,ED50,Mus musculus [1],20.3 mg/kg
same,inhibition,[11],98%
same,Activity,Rattus norvegicus [12],32.9%
same,Ki,D(2) dopamine receptor,60 nM
same,Activity,Rattus norvegicus [13],19.4%
same,inhibition,[14],70%
same,inhibition,[15],93%
same,Activity,Rattus norvegicus [16],Active
same,Activity,Mus musculus [17],Active
same,Activity,Rattus norvegicus [18],Active
same,Ki,[3],47 nM
same,Ki,[4],3210 nM
same,Ki,[6],16700 nM
same,inhibition,Mus musculus [19],Active
same,Ratio Ki,[20],68
same,Activity,Mus musculus [21],Active
same,inhibition,[22],67%
same,Activity,Rattus norvegicus [23],25%
same,Kb,[24],90 nM
same,Ki,[7],59 nM
same,Activity,Rattus norvegicus [25],40.3%
same,Activity,Rattus norvegicus [26],29.3%

# Source: ChEMBL document CHEMBL1949570, “Quinoline- and isoquinoline-sulfonamide derivatives of LCAP as potent CNS multi-receptor-5-HT1A/5-HT2A/5-HT7 and D2/D3/D4-agents: the synthesis and pharmacological evaluation” (Bioorg Med Chem, 2012)
